According to ChEMBL document CHEMBL4602702, “Red-Emitting Dibenzodiazepinone Derivatives as Fluorescent Dualsteric Probes for the Muscarinic Acetylcholine M2 Receptor” (J Med Chem, 2020):
pKd, pKi: −log10 of the molar value. The source made the active and inactive calls. The rule behind the calls is not given here.

Columns and labels:
Format in all cases: cell-based
[1] = molecular target: T1, Muscarinic acetylcholine receptor M2 (Homo sapiens) (UniProt P08172); assay: Competitive binding affinity to human muscarinic M2 receptor expressed in CHO-K9 cells assessed as rightward shift of saturation isotherm resulting in Schild regression in presence of increasing concentration of W84 by Schild-like analysis
T1 sequence (whole entry): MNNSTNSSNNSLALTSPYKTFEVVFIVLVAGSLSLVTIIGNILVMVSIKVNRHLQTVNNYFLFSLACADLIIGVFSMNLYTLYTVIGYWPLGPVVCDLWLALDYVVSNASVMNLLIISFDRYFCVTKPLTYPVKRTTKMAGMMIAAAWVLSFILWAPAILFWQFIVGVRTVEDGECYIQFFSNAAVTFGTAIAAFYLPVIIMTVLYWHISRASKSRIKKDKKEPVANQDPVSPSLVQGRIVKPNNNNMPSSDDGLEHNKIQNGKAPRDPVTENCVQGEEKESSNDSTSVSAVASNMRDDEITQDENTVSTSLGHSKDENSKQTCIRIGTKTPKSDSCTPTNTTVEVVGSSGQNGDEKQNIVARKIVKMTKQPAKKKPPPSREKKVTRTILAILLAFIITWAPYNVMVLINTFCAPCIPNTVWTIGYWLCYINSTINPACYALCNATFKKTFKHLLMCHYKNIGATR
Summary of the method: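 High-content imaging saturation binding of fluorescent ligand at intact CHO-hM2R cells in the presence of increasing concentrations of the allosteric modulator W84. Rightward shifts (ΔpKd) plotted as log(r−1) vs log[modulator], with r = 10^ΔpKd. Three independent experiments in triplicate.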

[2] = molecular target: T2, Muscarinic acetylcholine receptor M1 (Homo sapiens, UniProt P11229); assay: Binding affinity to human muscarinic M1 receptor expressed in CHO-K9 cells incubated in dark measured after 60 mins by Hoechst H33342 dye based confocal plate reader assay
T2 sequence (P11229 whole entry): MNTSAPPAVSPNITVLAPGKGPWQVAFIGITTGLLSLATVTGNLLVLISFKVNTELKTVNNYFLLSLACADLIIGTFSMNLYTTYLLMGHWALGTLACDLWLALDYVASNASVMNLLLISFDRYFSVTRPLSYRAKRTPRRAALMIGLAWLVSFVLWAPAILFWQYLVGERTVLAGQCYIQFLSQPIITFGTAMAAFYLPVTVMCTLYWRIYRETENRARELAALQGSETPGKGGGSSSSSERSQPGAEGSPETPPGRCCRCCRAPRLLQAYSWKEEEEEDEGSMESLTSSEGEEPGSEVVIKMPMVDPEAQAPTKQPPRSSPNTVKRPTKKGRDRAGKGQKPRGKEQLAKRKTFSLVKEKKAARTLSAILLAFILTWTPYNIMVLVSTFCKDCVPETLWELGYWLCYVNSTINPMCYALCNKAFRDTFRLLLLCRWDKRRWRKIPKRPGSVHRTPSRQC
Summary of the method: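 Live CHO-hMxR cells (M1 or M2) incubated with fluorescent ligand at 22 °C in the dark for 1 h, washed, then imaged at once by high-content confocal plate reader.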

[3] = molecular target: T1, Muscarinic acetylcholine receptor M2 (Homo sapiens); assay: Binding affinity to human muscarinic M2 receptor expressed in CHO-K9 cells assessed as observed association rate constant at 22 +/- 1 degree C incubated under shaking condition in dark for 1 to 300 mins by flow cytometric saturation binding study
[4] = molecular target: T3, Muscarinic acetylcholine receptor M5 (Homo sapiens, UniProt P08912); assay: Displacement of [3H]-NMS from human muscarinic M5 receptor stably expressed in CHO-K9 cells by radioligand competitive binding assay
T3 sequence (P08912 whole entry): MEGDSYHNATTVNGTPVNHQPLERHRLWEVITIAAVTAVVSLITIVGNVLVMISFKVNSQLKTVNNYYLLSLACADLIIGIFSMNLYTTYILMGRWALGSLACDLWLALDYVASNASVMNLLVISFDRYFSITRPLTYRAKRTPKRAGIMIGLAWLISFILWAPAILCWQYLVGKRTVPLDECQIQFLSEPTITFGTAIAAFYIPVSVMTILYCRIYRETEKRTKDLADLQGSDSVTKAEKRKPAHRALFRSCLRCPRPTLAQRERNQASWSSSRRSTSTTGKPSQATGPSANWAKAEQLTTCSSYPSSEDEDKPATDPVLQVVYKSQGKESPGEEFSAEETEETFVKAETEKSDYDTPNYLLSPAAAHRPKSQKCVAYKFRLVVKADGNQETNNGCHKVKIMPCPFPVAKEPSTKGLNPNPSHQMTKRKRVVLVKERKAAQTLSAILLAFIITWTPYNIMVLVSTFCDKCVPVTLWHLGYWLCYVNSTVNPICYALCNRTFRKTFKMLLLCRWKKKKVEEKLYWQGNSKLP
Summary of the method: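 Equilibrium competition binding at live CHO-hMxR cells with [3H]NMS at M1 0.2, M2 0.2, M3 0.2, M4 0.1, M5 0.3 nM. […] Four-parameter logistic fit converted to pKi; at least three experiments in triplicate (some two).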

[5] = molecular target: T4, Muscarinic acetylcholine receptor M2 (Homo sapiens, UniProt P08172); assay: Binding affinity to human muscarinic M2 receptor expressed in […] cells incubated in dark at 22 degree C for 2 hrs by FACSCalibur flow cytometric saturation binding study; details: for pKd: read-out: Kd; for Kd: read-out: pKd (converted)
T4 sequence (P08172 whole entry): T1 sequence (whole entry)

[6] = molecular target: T1, Muscarinic acetylcholine receptor M2 (Homo sapiens); assay: Binding affinity to human muscarinic M2 receptor expressed in CHO-K9 cells assessed as association rate constant at 22 +/- 1 degree C incubated under shaking condition in dark for 1 to 300 mins by flow cytometric saturation binding study
[7] = molecular target: T2, Muscarinic acetylcholine receptor M1; assay: Binding affinity to human muscarinic M1 receptor expressed in CHO-K9 cells incubated in dark at 22 degree C for 2 hrs by FACSCalibur flow cytometric saturation binding study
[8] = molecular target: T5, Muscarinic acetylcholine receptor M4 (Homo sapiens, UniProt P08173); assay: Binding affinity to human muscarinic M4 receptor expressed in […] cells incubated in dark at 22 degree C for 2 hrs by FACSCalibur flow cytometric saturation binding study
T5 sequence (P08173 whole entry): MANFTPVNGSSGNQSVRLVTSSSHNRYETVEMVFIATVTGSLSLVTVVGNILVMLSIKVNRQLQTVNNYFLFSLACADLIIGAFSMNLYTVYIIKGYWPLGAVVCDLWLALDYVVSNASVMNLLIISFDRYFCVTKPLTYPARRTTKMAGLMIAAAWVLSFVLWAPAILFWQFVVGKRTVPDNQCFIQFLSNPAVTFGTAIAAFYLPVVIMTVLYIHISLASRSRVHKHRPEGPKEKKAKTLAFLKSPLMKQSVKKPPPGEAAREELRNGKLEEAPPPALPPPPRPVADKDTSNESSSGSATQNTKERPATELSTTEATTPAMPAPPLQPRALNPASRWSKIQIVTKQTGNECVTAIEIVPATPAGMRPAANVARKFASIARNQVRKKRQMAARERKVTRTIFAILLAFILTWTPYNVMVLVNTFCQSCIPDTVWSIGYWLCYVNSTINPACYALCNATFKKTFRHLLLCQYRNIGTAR

[9] = molecular target: T4, Muscarinic acetylcholine receptor M2; assay: Binding affinity to human muscarinic M2 receptor expressed in […] cells at 22 +/- 1 degree C preincubated for 120 mins followed by atropine addition by flow cytometric saturation binding study

Activity [1] | pKd [2] | K [3] | pKi [4] | pKd [5] | Kd [5] | K [6] | pKd [7] | pKd [8] | pKd [9] | SMILES
Active | 8.00 | 0.024 min⁻¹ | 6.39 | 8.49 | 3.09 nM | 81700 M⁻¹ s⁻¹ | – | – | – | CC1(C)C(/C=C/C=C/C=C2/N(CCCCCC(=O)NCc3cc(C(=O)NCCNC(=O)CCc4cn(CCCCC5CCN(CC(=O)N6c7ccccc7NC(=O)c7ccccc76)CC5)cn4)cc(C(=O)NCCNC(=O)CCc4cn(CCCCC5CCN(CC(=O)N6c7ccccc7NC(=O)c7ccccc76)CC5)cn4)c3)c3ccc(S(=O)(=O)O)cc3C2(C)C)=[N+](CCCCS(=O)(=O)[O-])c2ccccc21.O=C(O)C(F)(F)F.O=C(O)C(F)(F)F.O=C(O)C(F)(F)F
Active | – | 0.014 min⁻¹ | 6.87 | 9.10 | 0.891 nM | 158000 M⁻¹ s⁻¹ | 8.19 | 8.02 | – | CC1(C)C(/C=C/C=C/C=C2/N(CCCCCC(=O)NCCN3CCN(CCCCC4CCN(CC(=O)N5c6ccccc6NC(=O)c6ccccc65)CC4)CC3)c3ccc(S(=O)(=O)O)cc3C2(C)C)=[N+](CCCCS(=O)(=O)[O-])c2ccccc21.O=C(O)C(F)(F)F.O=C(O)C(F)(F)F
Active | 7.58 | 0.026 min⁻¹ | 6.78 | 8.39 | 4.47 nM | 61700 M⁻¹ s⁻¹ | – | – | 8.72 | CC1(C)C(/C=C/C=C/C=C2/N(CCCCCC(=O)NCCNC(=O)CCc3cn(CCCCC4CCN(CC(=O)N5c6ccccc6NC(=O)c6ccccc65)CC4)cn3)c3ccc(S(=O)(=O)O)cc3C2(C)C)=[N+](CCCCS(=O)(=O)[O-])c2ccccc21.O=C(O)C(F)(F)F
